Tests used:
[1] = target: Mitogen-activated protein kinase 14 (Homo sapiens, UniProt Q16539); test: Inhibition of GST-fused p38alpha expressed in Escherichia coli
Summary of the method: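 GST-tagged p38 and MEK6 at the N-terminus, purified from E. coli. Reaction ran 60 min at rt, was EDTA-quenched, and was read with streptavidin SPA beads. IC50 was fitted from % inhibition against ±EDTA controls. Values are means of >2 experiments.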

[2] = Metabolic stability in dog liver S9 microsomal fraction assessed as parent compound turnover after 30 mins; assay type: ADME, subcellular, Canis lupus familiaris; conditions: read-out: Stability
Summary of the method: (§1)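 Test compound was incubated with liver S9 fraction (5 mg protein/mL) for 30 min. Read-out is % turnover of parent compound. Values are means of ≥2 incubations.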

[3] = Metabolic stability in rat liver S9 microsomal fraction assessed as parent compound turnover after 30 mins; assay type: ADME, subcellular; conditions: read-out: Stability; summary of the method: as §1
[4] = Bioavailability in Lewis rat at 1 mg/kg, iv; assay type: ADME, organism-based; conditions: in vivo
[5] = Half life in Lewis rat at 1 mg/kg, iv; assay type: ADME, organism-based; set-up: dose 1 mg/kg, route intravenous; conditions: in vivo
[6] = AUC in Lewis rat at 1 mg/kg, iv; assay type: ADME, organism-based; set-up: dose 1 mg/kg, route intravenous; conditions: plasma
[7] = Volume of distribution at steady state in Lewis rat at 1 mg/kg, iv; assay type: ADME, organism-based; set-up: dose 1 mg/kg, route intravenous; conditions: in vivo, read-out: Vdss
[8] = Clearance in Lewis rat at 1 mg/kg, iv; assay type: ADME, organism-based; set-up: dose 1 mg/kg, route intravenous; conditions: in vivo
[9] = Bioavailability in Beagle dog at 1 mg/kg, iv; assay type: ADME, organism-based, Canis lupus familiaris; conditions: in vivo
[10] = AUC in Beagle dog at 1 mg/kg, iv; assay type: ADME, organism-based, Canis lupus familiaris; set-up: dose 1 mg/kg, route intravenous; conditions: plasma
[11] = Half life in Beagle dog at 1 mg/kg, iv; assay type: ADME, organism-based, Canis lupus familiaris; set-up: dose 1 mg/kg, route intravenous; conditions: in vivo
[12] = Clearance in Beagle dog at 1 mg/kg, iv; assay type: ADME, organism-based, Canis lupus familiaris; set-up: dose 1 mg/kg, route intravenous; conditions: in vivo
[13] = Volume of distribution at steady state in Beagle dog at 1 mg/kg, iv; assay type: ADME, organism-based, Canis lupus familiaris; set-up: dose 1 mg/kg, route intravenous; conditions: in vivo, read-out: Vdss
[14] = target: Vascular endothelial growth factor receptor 2 (Homo sapiens, UniProt P35968); test: Inhibition of VEGFR2
[15] = Bioavailability in Lewis rat at 5 mg/kg, iv; assay type: ADME, organism-based; conditions: in vivo
[16] = target: Receptor tyrosine-protein kinase erbB-4 (Homo sapiens, UniProt Q15303); test: Inhibition of ERBB4
Sequence of Receptor tyrosine-protein kinase erbB-4 (Q15303 whole entry): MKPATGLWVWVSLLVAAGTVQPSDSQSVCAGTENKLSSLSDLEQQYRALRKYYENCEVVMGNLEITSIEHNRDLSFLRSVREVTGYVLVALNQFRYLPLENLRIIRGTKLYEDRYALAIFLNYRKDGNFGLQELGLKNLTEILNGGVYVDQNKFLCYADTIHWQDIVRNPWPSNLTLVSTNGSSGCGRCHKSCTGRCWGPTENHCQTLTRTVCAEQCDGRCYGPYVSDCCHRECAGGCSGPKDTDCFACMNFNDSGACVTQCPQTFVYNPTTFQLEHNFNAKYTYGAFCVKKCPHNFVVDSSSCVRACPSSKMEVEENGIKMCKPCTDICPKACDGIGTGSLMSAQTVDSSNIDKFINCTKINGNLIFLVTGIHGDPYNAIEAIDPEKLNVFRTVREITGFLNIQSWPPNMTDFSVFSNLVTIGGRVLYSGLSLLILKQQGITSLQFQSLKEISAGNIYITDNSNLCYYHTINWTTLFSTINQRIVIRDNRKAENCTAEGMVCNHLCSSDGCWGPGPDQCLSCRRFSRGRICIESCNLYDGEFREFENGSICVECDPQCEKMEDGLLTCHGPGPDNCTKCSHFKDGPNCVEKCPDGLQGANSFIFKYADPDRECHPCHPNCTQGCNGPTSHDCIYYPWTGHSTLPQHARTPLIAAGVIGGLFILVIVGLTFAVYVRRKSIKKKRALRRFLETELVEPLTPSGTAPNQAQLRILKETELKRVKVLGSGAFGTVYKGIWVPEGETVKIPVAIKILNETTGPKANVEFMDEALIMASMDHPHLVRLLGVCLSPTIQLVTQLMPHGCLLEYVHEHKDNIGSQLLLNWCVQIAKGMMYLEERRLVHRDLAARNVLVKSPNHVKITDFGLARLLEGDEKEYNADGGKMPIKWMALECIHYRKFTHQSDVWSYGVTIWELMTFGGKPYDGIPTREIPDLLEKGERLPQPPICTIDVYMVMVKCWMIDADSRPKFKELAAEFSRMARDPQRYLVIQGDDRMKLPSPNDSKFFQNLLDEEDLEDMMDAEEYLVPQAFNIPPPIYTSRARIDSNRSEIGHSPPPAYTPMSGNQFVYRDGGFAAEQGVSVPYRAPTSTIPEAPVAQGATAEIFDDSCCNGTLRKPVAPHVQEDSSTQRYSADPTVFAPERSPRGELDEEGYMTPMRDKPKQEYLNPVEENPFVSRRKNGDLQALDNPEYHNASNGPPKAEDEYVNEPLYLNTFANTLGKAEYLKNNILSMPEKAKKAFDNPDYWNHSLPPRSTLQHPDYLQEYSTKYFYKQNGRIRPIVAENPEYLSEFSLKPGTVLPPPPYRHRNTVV

[17] = target: Glycogen synthase kinase-3 beta (Homo sapiens, UniProt P49841); test: Inhibition of GSK3-beta
Sequence of Glycogen synthase kinase-3 beta (P49841 whole entry): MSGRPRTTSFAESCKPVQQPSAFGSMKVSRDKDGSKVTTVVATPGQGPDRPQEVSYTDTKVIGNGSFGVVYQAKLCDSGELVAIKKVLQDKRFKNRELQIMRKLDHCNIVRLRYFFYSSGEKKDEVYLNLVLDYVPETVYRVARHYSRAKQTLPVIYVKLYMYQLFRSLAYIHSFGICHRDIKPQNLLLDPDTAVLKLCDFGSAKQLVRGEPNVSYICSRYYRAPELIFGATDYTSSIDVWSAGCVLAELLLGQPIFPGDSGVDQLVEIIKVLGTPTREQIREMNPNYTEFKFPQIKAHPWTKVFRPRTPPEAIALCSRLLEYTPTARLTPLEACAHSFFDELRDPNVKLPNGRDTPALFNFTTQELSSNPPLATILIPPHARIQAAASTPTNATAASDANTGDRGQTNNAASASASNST

[18] = Half life in Lewis rat at 5 mg/kg, iv; assay type: ADME, organism-based; set-up: dose 5 mg/kg, route intravenous; conditions: in vivo
[19] = target: Macrophage colony-stimulating factor 1 receptor (Homo sapiens, UniProt P07333); test: Inhibition of C-FMS
Sequence of Macrophage colony-stimulating factor 1 receptor (P07333 whole entry): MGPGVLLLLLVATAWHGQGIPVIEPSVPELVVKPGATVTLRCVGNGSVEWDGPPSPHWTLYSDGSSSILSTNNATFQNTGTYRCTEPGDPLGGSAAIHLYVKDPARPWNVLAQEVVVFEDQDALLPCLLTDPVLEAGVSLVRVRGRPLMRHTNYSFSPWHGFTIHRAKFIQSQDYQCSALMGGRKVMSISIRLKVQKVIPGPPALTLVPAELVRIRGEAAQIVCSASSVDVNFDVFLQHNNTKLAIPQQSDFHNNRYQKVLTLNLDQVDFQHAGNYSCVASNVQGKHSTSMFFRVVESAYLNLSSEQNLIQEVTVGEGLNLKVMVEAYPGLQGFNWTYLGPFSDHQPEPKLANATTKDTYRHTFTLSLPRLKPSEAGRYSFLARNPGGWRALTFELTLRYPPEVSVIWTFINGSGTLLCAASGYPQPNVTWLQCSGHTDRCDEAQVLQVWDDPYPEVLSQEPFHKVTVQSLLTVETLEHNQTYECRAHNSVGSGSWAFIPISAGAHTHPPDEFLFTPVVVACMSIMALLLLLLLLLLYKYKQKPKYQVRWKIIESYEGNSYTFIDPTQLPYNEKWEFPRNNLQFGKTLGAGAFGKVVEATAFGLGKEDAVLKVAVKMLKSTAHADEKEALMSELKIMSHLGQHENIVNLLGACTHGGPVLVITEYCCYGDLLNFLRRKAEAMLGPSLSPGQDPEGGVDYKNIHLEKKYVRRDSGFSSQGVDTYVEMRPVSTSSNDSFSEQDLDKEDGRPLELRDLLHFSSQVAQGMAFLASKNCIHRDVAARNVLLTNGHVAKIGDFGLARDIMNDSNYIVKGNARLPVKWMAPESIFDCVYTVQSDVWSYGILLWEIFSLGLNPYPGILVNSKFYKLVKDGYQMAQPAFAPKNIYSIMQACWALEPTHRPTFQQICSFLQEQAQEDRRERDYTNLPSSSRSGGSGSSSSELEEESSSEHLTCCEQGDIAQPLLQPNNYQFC

[20] = target: Receptor tyrosine-protein kinase erbB-2 (Homo sapiens, UniProt P04626); test: Inhibition of ERBB2
[21] = AUC in Lewis rat at 5 mg/kg, iv; assay type: ADME, organism-based; set-up: dose 5 mg/kg, route intravenous; conditions: plasma
[22] = target: RAC-gamma serine/threonine-protein kinase (Homo sapiens, UniProt Q9Y243); test: Inhibition of AKT3
Sequence of RAC-gamma serine/threonine-protein kinase (Q9Y243 whole entry): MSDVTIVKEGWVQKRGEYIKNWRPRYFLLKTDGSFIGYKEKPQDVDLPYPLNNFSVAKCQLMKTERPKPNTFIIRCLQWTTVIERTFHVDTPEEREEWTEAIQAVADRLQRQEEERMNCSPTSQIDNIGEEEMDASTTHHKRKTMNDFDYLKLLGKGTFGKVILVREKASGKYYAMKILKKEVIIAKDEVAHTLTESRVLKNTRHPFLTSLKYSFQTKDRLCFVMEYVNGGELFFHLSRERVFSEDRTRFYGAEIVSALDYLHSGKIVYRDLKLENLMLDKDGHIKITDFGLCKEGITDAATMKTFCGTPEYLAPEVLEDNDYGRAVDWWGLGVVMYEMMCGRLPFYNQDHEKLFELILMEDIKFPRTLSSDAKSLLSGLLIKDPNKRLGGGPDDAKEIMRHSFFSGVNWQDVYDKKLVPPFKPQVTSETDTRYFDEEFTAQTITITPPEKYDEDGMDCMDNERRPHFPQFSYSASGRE

[23] = target: Cyclin-dependent kinase 2 (Homo sapiens, UniProt P24941); test: Inhibition of CDK2/CyclinA
[24] = Clearance in Lewis rat at 5 mg/kg, iv; assay type: ADME, organism-based; set-up: dose 5 mg/kg, route intravenous; conditions: in vivo
[25] = Volume of distribution at steady state in Lewis rat at 5 mg/kg, iv; assay type: ADME, organism-based; set-up: dose 5 mg/kg, route intravenous; conditions: in vivo, read-out: Vdss
[26] = target: Angiopoietin-1 receptor (Homo sapiens, UniProt Q02763); test: Inhibition of TIE2
Sequence of Angiopoietin-1 receptor (Q02763 whole entry): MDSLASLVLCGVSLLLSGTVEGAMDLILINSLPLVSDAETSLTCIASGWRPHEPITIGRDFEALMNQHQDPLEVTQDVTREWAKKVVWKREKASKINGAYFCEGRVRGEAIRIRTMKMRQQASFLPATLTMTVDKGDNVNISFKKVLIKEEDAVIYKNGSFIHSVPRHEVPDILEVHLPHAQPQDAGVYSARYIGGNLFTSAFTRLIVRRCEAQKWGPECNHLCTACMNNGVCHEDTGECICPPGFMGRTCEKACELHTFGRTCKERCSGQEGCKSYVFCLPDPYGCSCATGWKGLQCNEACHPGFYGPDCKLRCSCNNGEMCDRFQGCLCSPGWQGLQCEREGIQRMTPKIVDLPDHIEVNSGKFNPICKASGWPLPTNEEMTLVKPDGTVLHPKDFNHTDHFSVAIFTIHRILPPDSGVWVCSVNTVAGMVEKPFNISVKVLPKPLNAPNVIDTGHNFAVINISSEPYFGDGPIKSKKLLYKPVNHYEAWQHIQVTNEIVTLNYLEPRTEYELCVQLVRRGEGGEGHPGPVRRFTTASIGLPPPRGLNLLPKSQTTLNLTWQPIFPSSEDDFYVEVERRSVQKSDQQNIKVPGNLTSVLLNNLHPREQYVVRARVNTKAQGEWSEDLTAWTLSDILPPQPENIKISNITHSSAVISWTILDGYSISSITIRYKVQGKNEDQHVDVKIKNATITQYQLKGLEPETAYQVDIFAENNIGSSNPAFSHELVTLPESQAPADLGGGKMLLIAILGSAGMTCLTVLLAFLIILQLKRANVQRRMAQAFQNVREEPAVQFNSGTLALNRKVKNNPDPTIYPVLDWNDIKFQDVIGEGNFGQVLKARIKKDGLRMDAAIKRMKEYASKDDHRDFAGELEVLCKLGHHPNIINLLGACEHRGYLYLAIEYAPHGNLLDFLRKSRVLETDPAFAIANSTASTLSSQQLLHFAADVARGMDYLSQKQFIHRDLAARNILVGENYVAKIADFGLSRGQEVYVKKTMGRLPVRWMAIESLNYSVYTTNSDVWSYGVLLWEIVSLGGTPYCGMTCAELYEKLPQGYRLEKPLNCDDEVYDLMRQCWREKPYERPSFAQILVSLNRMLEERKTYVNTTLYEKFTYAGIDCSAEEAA

[27] = target: [Pyruvate dehydrogenase (acetyl-transferring)] kinase isozyme 4, mitochondrial (Homo sapiens, UniProt Q16654); test: Inhibition of PDHK4
Sequence of [Pyruvate dehydrogenase (acetyl-transferring)] kinase isozyme 4, mitochondrial (Q16654 whole entry): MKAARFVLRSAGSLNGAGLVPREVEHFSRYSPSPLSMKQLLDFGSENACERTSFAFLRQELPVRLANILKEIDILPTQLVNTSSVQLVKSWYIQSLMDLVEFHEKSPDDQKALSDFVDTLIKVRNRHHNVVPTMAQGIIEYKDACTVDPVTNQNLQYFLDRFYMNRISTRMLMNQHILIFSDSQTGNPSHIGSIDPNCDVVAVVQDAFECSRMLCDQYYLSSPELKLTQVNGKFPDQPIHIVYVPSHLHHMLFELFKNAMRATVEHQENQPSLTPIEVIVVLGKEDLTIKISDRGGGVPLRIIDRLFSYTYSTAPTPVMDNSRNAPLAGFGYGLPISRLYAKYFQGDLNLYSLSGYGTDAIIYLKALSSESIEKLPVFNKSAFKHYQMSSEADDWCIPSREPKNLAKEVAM

[28] = tested on: Mus musculus; test: Inhibition of LPS-induced TNF production in mouse at 30 mg/kg, po; assay type: functional
[29] = tested on: PBMC; test: Inhibition of LPS-induced TNF release in human PBMC; assay type: functional, cell-based

Sequence of Mitogen-activated protein kinase 14 (Q16539 whole entry, the tested form may be a part): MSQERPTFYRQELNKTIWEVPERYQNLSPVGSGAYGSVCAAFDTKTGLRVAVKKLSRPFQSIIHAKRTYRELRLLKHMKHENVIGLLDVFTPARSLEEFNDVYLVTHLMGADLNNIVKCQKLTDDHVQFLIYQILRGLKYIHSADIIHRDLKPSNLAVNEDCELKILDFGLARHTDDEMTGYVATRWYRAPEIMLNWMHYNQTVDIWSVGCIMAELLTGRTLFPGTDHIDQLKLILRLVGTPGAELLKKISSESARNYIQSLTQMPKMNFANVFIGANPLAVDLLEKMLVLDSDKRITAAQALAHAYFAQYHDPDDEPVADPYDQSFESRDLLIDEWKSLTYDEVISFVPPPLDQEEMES

Work on `Cc1cccn2nc(-c3ccc(F)cc3)c(-c3ccncc3)c12` yielded an IC50 [1] of 0.28 µM.
`Cc1ccc2c(-c3ccncc3)c(-c3ccc(F)cc3)nn2c1` gave an IC50 [1] of 0.15 µM, a metabolised at 0.5 h [2] of 81% and a metabolised at 0.5 h [3] of 99%.
Molecule `Cc1cccc2c(-c3ccncc3)c(-c3ccc(F)cc3)nn12` has an IC50 [1] of 0.15 µM, a metabolised at 0.5 h [2] of 93% and a metabolised at 0.5 h [3] of 43%.
Molecule `Fc1ccc(-c2nn3cc(C(F)(F)F)ccc3c2-c2ccncc2)cc1` has an IC50 [1] of 0.2 µM, a metabolised at 0.5 h [2] of 0% and a bioavailability [4] of 84%. For the same molecule, the half-life [5] was 2.5 h, the metabolised at 0.5 h [3] was 0% and the AUC [6] was 500 ng·h/mL. The Vd [7] was 5.4 L/kg and the clearance [8] was 34 mL/min/kg.
Work on `N#Cc1ccc2c(-c3ccncc3)c(-c3ccc(F)cc3)nn2c1` yielded an IC50 [1] of 0.14 µM.
Work on `Fc1ccc(-c2nn3c(OC4CCCC4)cccc3c2-c2ccncc2)cc1` yielded an IC50 [1] of 0.17 µM, a metabolised at 0.5 h [2] of 18% and a metabolised at 0.5 h [3] of 8%.
`Fc1ccc(-c2nn3cc(Cl)ccc3c2-c2ccncc2)cc1` showed an IC50 [1] of 0.15 µM.
In the case of `Fc1ccc(-c2nn3cccc(F)c3c2-c2ccncc2)cc1`, the IC50 [1] is reported as 0.24 µM, the metabolised at 0.5 h [2] is reported as 39% and the metabolised at 0.5 h [3] is reported as 21%.
For `Fc1ccc(-c2nn3c(OCC(F)(F)F)cccc3c2-c2ccncc2)cc1`, the IC50 [1] was 0.07 µM, the metabolised at 0.5 h [2] was 0% and the bioavailability [9] was 32%. It also gave a bioavailability [4] of 72%, an AUC [10] of 1500 ng·h/mL and a half-life [11] of 6.5 h. The half-life [5] was 2.1 h, the metabolised at 0.5 h [3] was 0% and the AUC [6] was 500 ng·h/mL. It also gave a Vd [7] of 5.4 L/kg, a clearance [12] of 17 mL/min/kg and a Vd [13] of 8.2 L/kg. For the same molecule, the clearance [8] was 40 mL/min/kg.
In the case of `Fc1ccc(-c2nn3cc(F)ccc3c2-c2ccncc2)cc1`, the IC50 [1] is reported as 0.16 µM, the metabolised at 0.5 h [2] is reported as 23% and the metabolised at 0.5 h [3] is reported as 1%.
`Fc1ccc(-c2nn3c(Cl)cccc3c2-c2ccncc2)cc1` showed an IC50 [1] of 0.15 µM, a metabolised at 0.5 h [2] of 84% and a metabolised at 0.5 h [3] of 37%.
`CCOc1cccc2c(-c3ccncc3)c(-c3ccc(F)cc3)nn12` gave an IC50 [1] of 0.05 µM.
Molecule `Cc1ccn2nc(-c3ccc(F)cc3)c(-c3ccncc3)c2c1` has an IC50 [1] of 0.16 µM, a half-life [5] of 1.2 h and a metabolised at 0.5 h [3] of 60%. It also gave an AUC [6] of 200 ng·h/mL, a Vd [7] of 2 L/kg and a clearance [8] of 83 mL/min/kg.
For `Fc1ccc(-c2nn3ccccc3c2-c2ccncc2)cc1` [GW434756X], the IC50 [14] was > 10 µM, the bioavailability [15] was 50% and the IC50 [1] was 0.12 µM. For the same molecule, the IC50 [16] was > 10 µM, the IC50 [17] was 2.2 µM and the half-life [18] was 1.2 h. For the same molecule, the metabolised at 0.5 h [2] was 81%, the IC50 [19] was > 10 µM and the IC50 [20] was > 10 µM. For the same molecule, the bioavailability [9] was 18%, the AUC [21] was 1700 ng·h/mL and the IC50 [22] was > 10 µM. The AUC [10] was 500 ng·h/mL, the half-life [11] was 1.9 h and the IC50 [23] was > 10 µM. It also gave a metabolised at 0.5 h [3] of 27%, a clearance [24] of 49 mL/min/kg and a Vd [25] of 3.2 L/kg. The IC50 [26] was > 10 µM, the IC50 [27] was > 10 µM and the clearance [12] was 34 mL/min/kg. The Vd [13] was 3.8 L/kg, the inhibition in vivo at 30 mg/kg [28] was 65% and the IC50 [29] was 0.3 µM.
